Measurements as given in ChEMBL document CHEMBL2157878, “In vitro cellular uptake and dimerization of signal transducer and activator of transcription-3 (STAT3) identify the photosensitizing and imaging-potential of isomeric photosensitizers derived from chlorophyll-a and bacteriochlorophyll-a” (J Med Chem, 2011).
The source made the active and inactive calls. No cut-off for these calls is given here.

Assays:
Heart = experiment: Drug uptake in BALB/c mouse heart xenografted with mouse Colon 26 cells at 150 uCi administered parenterally after 2 hrs by PET analysis; type: ADME, tissue-based; settings: in vivo, other
Muscle tissue = experiment: Drug uptake in BALB/c mouse muscle xenografted with mouse Colon 26 cells at 150 uCi administered parenterally after 2 hrs by PET analysis; type: ADME, tissue-based; settings: in vivo
[1] = Drug uptake in BALB/c mouse tumor xenografted with mouse Colon 26 cells at 150 uCi administered parenterally after 2 hrs by PET analysis; type: ADME, Neoplasm; settings: in vivo, other
BCC1 [2] = experiment: Induction of apoptosis in human BCC1 cells assessed as survival after 24 hrs by trypan blue assay; type: functional, cell-based
How it was run: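 BCC1 cells were loaded for 2 h in serum-free DMEM with 2-fold serial dilutions of photosensitizer. After washing, they were illuminated in serum-free medium at 37° with 665 nm dye-laser light for 9 min (3 J/cm²). Cells were then cultured 24 h in DMEM/10% FCS and trypsinized. Trypan blue-excluding cells were counted by hemocytometer and expressed relative to untreated controls.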

Colon 26 [3] = experiment: Drug uptake in mouse Colon 26 cells at 800 nM after 24 hrs by flow cytometry; type: ADME, cell-based; settings: colon 26, 24 h, 0.8 µM
How it was run: (§1)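 Colon26 cells seeded at 0.33×10⁶ per well and grown overnight, then given 100–800 nM PS in triplicate at 37°C, with no-PS wells for autofluorescence. Harvested by trypsin, spun cold, and run on flow cytometry (Ex 633 nm, Em 730±45 nm, 10,000 events). Value is mean fluorescence of triplicates minus autofluorescence.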

Liver = experiment: Drug uptake in parenterally dosed BALB/c mouse liver xenografted with mouse Colon 26 cells after 72 hrs by PET analysis; type: ADME, organism-based; settings: in vivo
How it was run: (§2)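 Tumor-bearing BALB/c mice (Colon26, subcutaneous) received ¹²⁴I-labeled photosensitizer via the tail vein at 15–50 μCi. Three mice per time point were sacrificed at 24, 48 and 72 h. Organs were removed, weighed and counted in a γ-well counter. Uptake was expressed as %ID/g tissue.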

Spleen = experiment: Drug uptake in parenterally dosed BALB/c mouse spleen xenografted with mouse Colon 26 cells after 72 hrs by PET analysis; type: ADME, organism-based; settings: in vivo; how it was run: as §2
Intestine = experiment: Drug uptake in parenterally dosed BALB/c mouse intestine xenografted with mouse Colon 26 cells after 72 hrs by PET analysis; type: ADME, organism-based; settings: in vivo, other; how it was run: as §2
Mus musculus [4] = experiment: Drug uptake in BALB/c mouse xenografted with mouse Colon 26 cells at 1 umol/kg, iv after 24 hrs by fluorescence imaging; type: ADME, organism-based; settings: in vivo
How it was run: (§3)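 BALB/c mice (3/group) with Colon26 tumours (1×10⁶ cells s.c., right axilla, grown to 4–5 mm) were shaved and given 1.0 μmol/kg PS i.v. Whole-body fluorescence imaged under ketamine/xylazine at 24, 48 and 72 h: 540/40 nm illumination, long-pass emission filter, spectral unmixing of autofluorescence. Read-out is mean intensity of a 20 mm tumour ROI (AU), mean ± SD of 3 mice.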

Mus musculus [5] = experiment: Drug uptake in BALB/c mouse xenografted with mouse Colon 26 cells at 1 umol/kg, iv after 48 hrs by fluorescence imaging; type: ADME, organism-based; settings: in vivo; how it was run: as §3
[6] = Photostability of the compound in 17% bovine calf serum assessed as rate of photobleaching at 6.5 uM after 20 to 22 mins in presence of light (75 mW/cm'2); type: ADME; settings: cattle, read-out: Drug degradation
How it was run: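 Equimolar (6.5 μM) photosensitizer solutions in 17% bovine calf serum were irradiated at 75 mW/cm². Absorption spectra were recorded at successive time points, and the normalized long-wavelength absorbance was plotted against time to follow photobleaching.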

Colon 26 [7] = experiment: Photosensitizing activity in mouse Colon 26 assessed as cell viability at 0.3 uM after 24 hrs followed by illumination with 665 nm laser light and 48 hrs incubation in dark by MTT assay; type: functional, cell-based
How it was run: (§4)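 Colon26 cells, 3×10³/well in RPMI/10% FCS, were incubated 24 h in the dark with photosensitizer at 0.3 μM or 0.0625 μM. Medium was replaced with drug-free complete medium before illumination at 0–4 J/cm², 3.2 mW/cm², at each compound's peak wavelength (660, 665 or 674 nm). After 48 h in the dark, MTT was added for the last 4 h and absorbance read at 570 nm. Four replicate wells per condition, three independent experiments.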

BCC1 [8] = experiment: Reduction in EGFR levels in human BCC1 cells after 9 mins by Western blotting in presence of 665 nm laser light; type: functional, cell-based
How it was run: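 BCC1 cells were incubated 2 h in serum-free DMEM with 2-fold serially diluted photosensitizer, washed, and illuminated with 665 nm light for 9 min (3 J/cm²). They were extracted immediately in RIPA buffer. Extracts (20 μg protein) were run on 6–10% SDS gels and immunoblotted for STAT3, EGFR, p38 and P-p38 with ECL detection. STAT3 crosslinking was scored as percent conversion of monomer into dimer form I.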

[9] = molecular target: MAP kinase p38 (Homo sapiens) (UniProt O15264+Q15759+Q16539+P53778); experiment: Activation of p38 MAPK in human BCC1 cells assessed as dimerization of STAT3 after 9 mins by Western blotting in presence of 665 nm laser light; type: cell-based
How it was run: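 Subconfluent BCC1 cells, 2 h in serum-free DMEM with 2-fold serially diluted PS, then 665 nm dye-laser light for 9 min at 37°C (3 J/cm²) in serum-free medium. Cells extracted immediately and lysed in RIPA. 20 μg protein run on 6–10% SDS gels and immunoblotted for STAT3, p38/P-p38 and EGFR with ECL detection. Crosslinking given as % monomeric STAT3 converted to dimer form I.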

Mus musculus [10] = experiment: Drug uptake in BALB/c mouse xenografted with mouse Colon 26 cells at 1 umol/kg, iv after 72 hrs by fluorescence imaging; type: ADME, organism-based; settings: in vivo; how it was run: as §3
BCC1 [11] = experiment: Increase in STAT3 cross linking level in human BCC1 cells assessed as dimerization of STAT3 after 9 mins by Western blotting in presence of 665 nm light
[12] = Drug uptake in human BCC1 cells assessed as deposition in mitochondria at 0.2 uM after for 30 mins by phase contrast microscopy; type: ADME; settings: bcc1, 0.5 h
How it was run: (§5)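 BCC1 cells in subconfluent culture, washed and incubated 30 min in serum-free DMEM with 200 nM PS. Washed free of PS and imaged at 640X under phase contrast and HPPH fluorescence (Ex 410/40, Em 675/750 nm). Cell PS also quantified by solubilising cells and reading fluorescence (Ex 415, Em 667 nm).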

Zone of skin = experiment: Drug uptake in skin of BALB/c mouse xenografted with mouse Colon 26 cells measured after removal of tumor at 1 umol/kg, iv after 24 hrs by fluorescence imaging; type: ADME, organism-based; settings: in vivo
How it was run: (§6)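 BALB/c mice carried subcutaneous Colon26 tumors (1×10⁶ cells, right posterior axilla) grown to 4–5 mm and were given 1 μmol/kg i.v. At 24 h the tumor was surgically removed and imaged, and the skin flap was imaged separately. Excitation was 540/40 nm with long-pass emission, followed by spectral unmixing of autofluorescence.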

Colon 26 [13] = experiment: Photosensitizing activity in mouse Colon 26 assessed as cell viability at 0.0625 uM after 24 hrs followed by illumination with 665 nm laser light and 48 hrs incubation in dark by MTT assay in presence of serum; type: functional, cell-based; how it was run: as §4
Colon 26 [14] = experiment: Drug uptake in mouse Colon 26 cells at 400 nM after 24 hrs by flow cytometry; type: ADME, cell-based; settings: colon 26, 24 h, 0.4 µM; how it was run: as §1
[15] = Drug uptake in human BCC1 cells assessed as deposition in mitochondria at 0.2 uM after 30 mins by HPPH fluorescence spectrophotometry; type: ADME; settings: bcc1, 0.5 h; how it was run: as §5
[16] = Drug uptake in tumor of BALB/c mouse xenografted with mouse Colon 26 cells at 1 umol/kg, iv after 24 hrs by fluorescence imaging; type: ADME, organism-based, Neoplasm; settings: in vivo; how it was run: as §6
[17] = Drug uptake in human BCC1 cells assessed as deposition in mitochondria at 200 nM after 30 mins by HPPH fluorescence spectrophotometry; type: ADME; settings: bcc1, 0.5 h, 0.2 µM; how it was run: as §5
[18] = Drug uptake in BALB/c mouse tumor xenografted with mouse Colon 26 cells at 1 umol/kg, iv after 24 hrs by fluorescence imaging; type: ADME, organism-based, Neoplasm; settings: in vivo; how it was run: as §3
[19] = Drug uptake in human BCC1 cells assessed as subcellular localization at 0.2 uM after 4 hrs by HPPH fluorescence spectrophotometry; type: ADME, cell-based; settings: bcc1, 4 h
How it was run: (§7)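 BCC1 cells incubated 30 min in serum-free DMEM with 3.2 μM or 0.2 μM PS, washed, and imaged at 640X under phase contrast or HPPH fluorescence. Cultures then kept a further 4 h in PS- and serum-free DMEM and imaged again under the same conditions to follow subcellular redistribution.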

[20] = Drug uptake in human BCC1 cells assessed as subcellular localization at 0.2 uM after 4 hrs by phase contrast microscopy; type: ADME, cell-based; settings: bcc1, 4 h; how it was run: as §7
[21] = Drug uptake in human BCC1 cells assessed as deposition in mitochondria at 200 nM after 30 mins by phase contrast microscopy; type: ADME; settings: bcc1, 0.5 h, 0.2 µM; how it was run: as §5
[22] = test system: BCC1 cells (Homo sapiens); experiment: Ratio of drug uptake in human BCC1 cells in serum free medium to drug uptake in human BCC1 cells in medium containing 10% fetal calf serum by fluorescent microscopy
[23] = Drug uptake in human BCC1 cells at 200 nM incubated for 30 mins measured after 4 to 24 hrs by fluorescent microscopy; type: ADME, cell-based; settings: bcc1, 0.5 h, 0.2 µM
Colon 26 [24] = experiment: Antitumor activity against mouse Colon 26 cells xenografted in parenterally dosed BALB/c mouse assessed as tumor cure at 1 umol/kg after 24 hrs followed by illumination with 128 J/cm'2, 14 mW/cm'2 laser light measured after 60 days; type: functional
How it was run: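 Subcutaneous Colon26 tumours in BALB/c mice (10/group), dosed at 4–5 mm diameter with 1 μmol/kg PS. At 24 h, unanaesthetised restrained mice received laser light to the tumour (665, 660 or 674 nm by compound; 128 J/cm², 14 mW/cm²). Tumours measured daily (V = L·W²/2). Cure means no palpable tumour by day 60–90. Euthanasia at 400 mm³.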

For `OC[C@H]1O[C@@H](O)[C@H]([18F])[C@@H](O)[C@@H]1O` [FLUDEOXYGLUCOSE-F18], the Drug uptake (Heart) was “Active”, the Drug uptake (Muscle tissue) was “Active” and the Drug uptake [1] was “Active”.

In the case of `CCC1=C(C)c2cc3[nH]c(cc4nc(c5c6[nH]c(cc1n2)c(C)c6C(=O)C5)C(CCC(=O)O)[C@@H]4C)c(C)c3C(C)OCc1cccc(I)c1` (stereo partly drawn), the Activity (BCC1 [2]) is reported as “Dose-dependent effect”, the Drug uptake (Colon 26 [3]) is reported as “Active” and the Drug uptake (Liver) is reported as “Active”. For the same molecule, the Drug uptake (Spleen) was “Active”, the Drug uptake (Intestine) was “Active” and the Drug uptake (Mus musculus [4]) was “Active”. For the same molecule, the Drug uptake (Mus musculus [5]) was “Active”, the degraded at 6.5 µM [6] was 50% and the Activity (Colon 26 [7]) was “Active”. For the same molecule, the Activity (BCC1 [8]) was “Active”, the Activity [9] was “Active” and the Drug uptake (Mus musculus [10]) was “Active”. For the same molecule, the Activity (BCC1 [11]) was “Active”, the Drug uptake [12] was “Active” and the Drug uptake (Zone of skin) was “Not Active”. The Activity (Colon 26 [13]) was “Active”, the Drug uptake (Colon 26 [14]) was “Active” and the Drug uptake [15] was “Active”. For the same molecule, the Drug uptake [16] was “Active”, the Drug uptake [17] was “Active” and the Drug uptake [18] was “Active”. For the same molecule, the Drug uptake [19] was “Active”, the Drug uptake [20] was “Active” and the Drug uptake [21] was “Active”. The Ratio [22] was 4 and the Drug uptake [23] was “Active”.

With `CC[C@H]1c2cc3[nH]c4c(c5nc(cc6[nH]c(cc(n2)[C@@H]1C)c(C(C)OCc1cccc(I)c1)c6C)C(C)=C5CCC(=O)O)CC(=O)c4c3C` (stereo partly drawn) the Activity (BCC1 [2]) was “Dose-dependent effect”, the Drug uptake (Colon 26 [3]) was “Active” and the Drug uptake (Mus musculus [4]) was “Active”. For the same molecule, the Drug uptake (Mus musculus [5]) was “Active”, the degraded at 6.5 µM [6] was 50% and the Activity (BCC1 [8]) was “Active”. The Activity [9] was “Active”, the Drug uptake (Mus musculus [10]) was “Active” and the Activity (BCC1 [11]) was “Active”. The Drug uptake (Zone of skin) was “Not Active”, the Activity (Colon 26 [13]) was “Active” and the Drug uptake (Colon 26 [14]) was “Active”. For the same molecule, the Drug uptake [16] was “Active”, the Drug uptake [17] was “Active” and the Drug uptake [18] was “Active”. For the same molecule, the Drug uptake [21] was “Active”, the Activity (Colon 26 [24]) was 60% and the Ratio [22] was 4. For the same molecule, the Drug uptake [23] was “Active”.
